Activity and Drug uptake data for one compound are collected here from ChEMBL document CHEMBL3286111, “Tryptophan hydroxylase 1 (Tph-1)-targeted bone anabolic agents for osteoporosis” (J Med Chem, 2014).

Active and inactive are the calls of the source. The rule behind the calls is not given here.

Data set [1] concerns Rattus norvegicus. In words: Antiosteoporotic activity in ovariectomized rat assessed as increase in trabecular bone volume fraction at 10 to 20 mg/kg/day, po for 30 days by microcomputed tomographic analysis relative to control. The format is functional, Trabecula. In outline:
(§1)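 Female rats, 12 weeks old, underwent bilateral ovariectomy; sham, OVX-vehicle and ip PTH 20 μg/kg/day groups were included; n = 8. Oral dosing at 1, 10 and 20 mg/kg/day in 5% ethanol/95% water began 3 days post-surgery, once daily for 30 days. Lumbar vertebrae were scanned by μCT for BV/TV, Tb.Th, Tb.N, Tb.Sp and BMD.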

Data set [2] relates to Rattus norvegicus. In words: Antiosteoporotic activity in ovariectomized rat assessed as decrease in gut serotonin level at 20 mg/kg, po qd for 7 days by HPLC analysis relative to control. It is filed as functional. Further details: scale not given: the % may be the effect or the level left. In outline: (§2)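 Female rats, 12 weeks old (220 g), underwent bilateral ovariectomy under ip pentobarbital; sham controls included; n = 5 per group. Oral dosing in vehicle of 5% ethanol/95% water began 3 days post-surgery, once daily for 7 days. Small intestine (jejunum, ileum) was homogenised in 5% HClO4 and mobile phase. Serotonin was read by C18 HPLC with fluorescence detection (ex 290/em 330 nm).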

The test system of data set [3] is Rattus norvegicus. Nature of the data set: Effect on liver pathology in ovariectomized rat at 10 to 20 mg/kg/day, po for 30 days by hematoxylin-eosin staining-based light microscopic analysis. Particulars: in vivo, 720 h. On the set-up: route oral. The format is ADME, organism-based. In outline:
(§3)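 OVX rats dosed orally with 9a (1, 10, 20 mg/kg/day) for 30 days from 3 days post-surgery. Uteri and livers were collected at the end, then sectioned, stained and examined by light microscopy for endometrial luminal epithelium, glands and liver morphology/pathology.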

Data set [4] concerns Rattus norvegicus. In words: Antiosteoporotic activity in ovariectomized rat assessed as decrease in serum CTX-1 level at 10 to 20 mg/kg/day, po for 30 days by ELISA. The format is functional, organism-based. An outline of the steps: (§4)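 OVX female rats (12 weeks old), oral 9a at 1, 10 or 20 mg/kg per day in 5% ethanol vehicle, starting 3 days post-surgery, for 30 days, n = 8. Serum was taken at the end, centrifuged and stored at −20 °C. P1NP or CTX-1 was measured by ELISA kit and reported as means ± SD.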
(ELISA stands for enzyme-linked immunosorbent assay.)

In data set [5] the test system is Rattus norvegicus. In words: Antiosteoporotic activity in ovariectomized rat assessed as increase in trabecular thickness at 1 mg/kg/day, po for 30 days by microcomputed tomographic analysis. It is filed as functional, organism-based. As to conditions: Trabecula. In outline: (§5)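 Ovariectomized 12-week-old female rats dosed orally once daily with 9a (1, 10, 20 mg/kg/day, 5% ethanol vehicle) for 30 days, beginning 3 days after surgery, n = 8 per group. Lumbar vertebrae were collected after CO2 euthanasia and scanned by micro-CT for BV/TV, Tb.Th, Tb.N, Tb.Sp and BMD.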

Data set [6] deals with Rattus norvegicus. In words: Antiosteoporotic activity in ovariectomized rat assessed as decrease in gut serotonin level at 10 mg/kg, po qd for 7 days by HPLC analysis relative to control. It is filed as functional. Further details: scale not given: the % may be the effect or the level left. An outline of the steps: as §2
Data set [7] concerns Rattus norvegicus. In words: Antiosteoporotic activity in ovariectomized rat assessed as decrease in trabecular separation at 10 to 20 mg/kg/day, po for 30 days by microcomputed tomographic analysis relative to control. It is filed as functional, Trabecula. Further details: scale not given: the % may be the effect or the level left. An outline of the steps:
as §1

For data set [8], the system named is Rattus norvegicus. In words: Antiosteoporotic activity in ovariectomized rat assessed as increase in trabecular number at 10 to 20 mg/kg/day, po for 30 days by microcomputed tomographic analysis relative to control. The format is functional, Trabecula. An outline of the steps:
as §1

The subject of data set [9] is Rattus norvegicus. In words: Effect on liver morphology in ovariectomized rat at 10 to 20 mg/kg/day, po for 30 days by hematoxylin-eosin staining-based light microscopic analysis. The format is ADME, organism-based. On the set-up: route oral. Particulars: in vivo, 720 h. An outline of the steps: as §3
Data set [10] relates to Rattus norvegicus. In words: Antiosteoporotic activity in ovariectomized rat assessed as increase in trabecular thickness at 10 to 20 mg/kg/day, po for 30 days by microcomputed tomographic analysis relative to control. The format is functional, Trabecula. In outline: as §1
Data set [11] relates to Rattus norvegicus. Nature of the data set: Antiosteoporotic activity in ovariectomized rat assessed as increase in bone mineral density at 1 mg/kg/day, po for 30 days by microcomputed tomographic analysis. It is filed as functional, organism-based. In outline:
as §5

For data set [12], the system named is Rattus norvegicus. Nature of the data set: Effect on brain serotonin level in ovariectomized rat at 1 to 20 mg/kg/day, po for 30 days by RP-HPLC analysis. The format is functional, organism-based. In outline:
(§6)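 Female rats, 12 weeks old (220 g), bilateral ovariectomy under ip pentobarbital; from 3 days after surgery, 9a given orally once daily at 1, 10 or 20 mg/kg in 5% ethanol/95% water for 30 days, n = 8. Serum (HClO4-deproteinized) or brain homogenate (HClO4 plus NaH2PO4/acetonitrile) run on RP-C18 HPLC with fluorescence detection (ex 290/em 330 nm).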

The subject of the next data set is Brain. In words: Drug uptake in ovariectomized rat brain at 10 to 20 mg/kg, po qd for 7 days by LC-MS analysis. The format is ADME, organism-based. Further details: dose 10-20 mg/kg, route oral. As to conditions: in vivo, 168 h. An outline of the steps:
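OVX rats given oral 9a at 10 or 20 mg/kg once daily for 7 days, starting 3 days after surgery, n = 5. Brain homogenate (about 2.0 g) extracted with 5% HClO4 and ethyl acetate, centrifuged; the organic layer was dried and analysed by LC-MS/MS (limit of detection 12.4 pg).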

The subject of data set [13] is Rattus norvegicus. Nature of the data set: Antiosteoporotic activity in ovariectomized rat assessed as decrease in trabecular separation at 1 mg/kg/day, po for 30 days by microcomputed tomographic analysis. It is filed as functional, organism-based. Particulars: Trabecula. In outline:
as §5

Data set [14] concerns Rattus norvegicus. In words: Antiosteoporotic activity in ovariectomized po dosed rat assessed as decrease in serum serotonin level administered for 30 days by HPLC analysis. It is filed as functional, organism-based. In outline:
as §6

Data set [15] can be described thus: Cytotoxicity against rat PC12 cells by MTT assay. It is filed as cell-based. As to conditions: pc-12. In outline:
(§7)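 RBL2H3 cells (α-MEM) or PC12 cells (D-MEM), both with 10% FBS, treated at a single dose in 0.1% DMSO; 0.1% DMSO control; 37 °C, 5% CO2. MTT (5 mg/mL) added 4 h before the end, then SDS/DMF lysis buffer (pH 7.2) for 6 h; absorbance read at 570 nm. Cytotoxicity % calculated from background-corrected OD versus control.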
On the technique in general: Tetrazolium assays rely on reduction of a dye to a coloured formazan, in cell work by metabolically active cells.

Data set [16] in a line: Cytotoxicity against rat RBL2H3 cells by MTT assay. It is filed as cell-based. On the set-up: concentration or dose not given beside the values. Particulars: rbl-2h3. An outline of the steps:
as §7

Data set [17] relates to Rattus norvegicus. In words: Antiosteoporotic activity in ovariectomized rat assessed as increase in bone mineral density at 10 to 20 mg/kg/day, po for 30 days by microcomputed tomographic analysis relative to control. The format is functional. An outline of the steps: as §1
Data set [18] relates to Rattus norvegicus. Nature of the data set: Effect on endometrial luminal epithelium with undeveloped endometrial gland in ovariectomized rat at 10 to 20 mg/kg/day, po for 30 days by hematoxylin-eosin staining-based light microscopic analysis. The format is ADME, organism-based. Further details: route oral. As to conditions: in vivo, 720 h. In outline:
as §3

Data set [19] deals with Rattus norvegicus. Nature of the data set: Antiosteoporotic activity in ovariectomized rat assessed as increase in trabecular bone volume fraction at 1 mg/kg/day, po for 30 days by microcomputed tomographic analysis. It is filed as functional, organism-based. As to conditions: Trabecula. An outline of the steps: as §5
In data set [20] the test system is Rattus norvegicus. Nature of the data set: Antiosteoporotic activity in ovariectomized rat assessed as increase in trabecular number at 1 mg/kg/day, po for 30 days by microcomputed tomographic analysis. The format is functional, organism-based. Particulars: Trabecula. An outline of the steps: as §5
Data set [21] concerns Rattus norvegicus. Nature of the data set: Antiosteoporotic activity in ovariectomized po dosed rat assessed as increase in serum P1NP level administered for 30 days by ELISA. The format is functional, organism-based. An outline of the steps: as §4

Take `CCOC(=O)CNC(=O)[C@]12CC[C@@H](C)[C@H](C)[C@H]1C1=CC[C@@H]3[C@@]4(C)Cc5nc6ccccc6nc5C(C)(C)[C@@H]4CC[C@@]3(C)[C@]1(C)CC2`: the Activity in the data set with Rattus norvegicus [1] is 28%; in the data set on Rattus norvegicus [2], 36%; in the data set with Rattus norvegicus [3] it was “Non-toxic”; in the data set on Rattus norvegicus [6], 34%; with Rattus norvegicus [7] it was -24.9%; in the data set with Rattus norvegicus [8], 43.3%. Moreover, the Activity entry in the data set with Rattus norvegicus [9] is “Non-toxic”; in the data set on Rattus norvegicus [10] it was 24%; with Rattus norvegicus [14], “Dose-dependent effect”; in data set [15] it was “Non-toxic”; in data set [16] it was 1%; in the data set with Rattus norvegicus [17], 22.6%. Further, the values for the Activity entry in the data set with Rattus norvegicus [18] and in the data set on Rattus norvegicus [21] were “Non-toxic” and “Dose-dependent effect”, respectively. The outcome with Rattus norvegicus [4], in the data set on Rattus norvegicus [5], in the data set on Rattus norvegicus [11], in the data set on Rattus norvegicus [12], in the data set with Rattus norvegicus [13] and with Rattus norvegicus [19] was inactive. For the same compound, the result in the data set on Rattus norvegicus [20] was inactive. Besides, the Drug uptake result in the data set on Brain is given as “Not Active”.
